Assay results as given in PubChem BioAssay AID540281 (Sanford-Burnham Center for Chemical Genomics, 2011).
Where “and” joins values, the source holds several entries; their conditions need not be identical. Equal entries are not always repeated. Among all 2,500 compounds or so, about 1,500 (60%) were called active.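 Rule for the calls: active = inhibition of at least 30% at 20 µM; inactive = the rest.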 So high a share suggests a set chosen from earlier hits. The list is a sample of the results.

These compounds were tested against Carboxy-terminal domain RNA polymerase II polypeptide A small phosphatase 1 (Homo sapiens) (UniProt Q9GZU7) (assay: Scp-1 phosphatase inhibitors, retest, confirmation, biochemical, colorimetric, single concentration (AID 540281;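 note: plate controls were DMSO with enzyme for no effect and buffer wells lacking enzyme for full effect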)). Details: recombinant SCP-1 catalytic domain, phosphate release, malachite green absorbance; at 20 µM; hits give high values.
Chain of Carboxy-terminal domain RNA polymerase II polypeptide A small phosphatase 1 (Homo sapiens) (Q9GZU7 76-261 limits assumed): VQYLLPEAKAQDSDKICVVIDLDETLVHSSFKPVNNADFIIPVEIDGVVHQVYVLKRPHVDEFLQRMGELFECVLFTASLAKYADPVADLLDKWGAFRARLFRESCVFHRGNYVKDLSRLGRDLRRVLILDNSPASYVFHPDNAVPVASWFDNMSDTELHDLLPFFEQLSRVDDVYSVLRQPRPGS
In short: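 Assay system: SCP-1 enzyme, residues 76-261 / Medium: Tris acetate buffer pH 5.5 with 10 mM MgCl2 and Tween-20 / Also added: Phospho-17-mer peptide substrate / Compound: one dose, 20 µM final, 1.0% DMSO / Timing: 45 min phosphatase reaction at RT / Technique: Phosphate-release colorimetry, 630 nm absorbance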
`COc1cccc2cc(-c3cc(=O)oc4cc(C)c(O)cc34)oc12` was tested, and the inhibition was 57.7% (active).
For `CCOc1ccccc1/C=c1\sc2nc(-c3ccco3)nn2c1=O`, the inhibition was 61% (active).
With `Cc1oc2c(C)c3oc(=O)c(CC(=O)N[C@@H](CC(C)C)C(=O)N[C@@H](Cc4ccccc4)C(=O)O)c(C)c3cc2c1C` the inhibition was 80.1% (active).
`O=C(Nc1cccnc1)c1cc2cc(Br)ccc2oc1=O` was tested, and the inhibition was 68.8% (active).
For `O=C(CCNC(=O)c1ccccc1)NN=Cc1ccc(Br)o1`, the inhibition was 45% (active).
With `N#CC1=C(SCc2ccccc2)NC(=O)C(C#N)C12CCCC2` (stereo not drawn) the inhibition was 9.2% (inactive).
In the case of `C=CC1C(OC2OC(CO)C(O)C(O)C2O)OC=C(C(=O)OC)C1CC1CC(=O)CC(CC(=O)CCc2ccc(O)cc2)O1` (stereo not drawn), the inhibition is reported as -13.1% (inactive).
In the case of `O=C(Nc1cccc(F)c1)[C@@H]1CCCN1`, the inhibition is reported as 0.82% (inactive).
In the case of `COc1cc(SC)ccc1C(=O)NNC(=O)C1COc2ccccc2O1` (stereo not drawn), the inhibition is reported as 5.11% (inactive).
With `CN(c1ccccc1)S(=O)(=O)c1ccc(Cl)c(C(=O)OCC(=O)NCc2ccco2)c1` the inhibition was 56.5% (active).
In the case of `Cc1ccc(/C=C/C(=O)Nc2ccc([N+](=O)[O-])c(NC(=O)/C=C/c3ccc(C)o3)c2)o1`, the inhibition is reported as 66.7% (active).
With `COC(=O)c1ccc(-c2c(-c3ccccc3)ncc3cc(OC)c(OC)cc23)cc1` the inhibition was -1.8% (inactive).
With `Cc1ccccc1NC(=O)CN1C(=O)N/C(=C\c2cccn2-c2cccc(C(=O)O)c2)C1=O` the inhibition was 82.2% (active).
For `Cc1ccc(S(=O)(=O)Nc2ccc3c(c2)C(=O)N([C@H](C)CO)C[C@@H](C)[C@@H](CN(C)C(=O)Nc2cccc4ccccc24)O3)cc1`, the inhibition was 5.11% (inactive).
`CCOC(=O)C1=C(C)c2ccccc2OC1(C)C(=O)OCC` (stereo not drawn) was tested, and the inhibition was 39.1% (active).
`N#Cc1ccc(C(=O)Nc2cccc3cccnc23)c(F)c1` was tested, and the inhibition was 3.88% (inactive).
`COCCCNc1nc2ccccc2nc1NS(=O)(=O)c1ccc(F)cc1` was tested, and the inhibition was -5.57% (inactive).
In the case of `O=C(CCS(=O)(=O)c1ccc(Br)cc1)NCCc1ccc(Cl)cc1`, the inhibition is reported as 55.6% (active).
With `Cc1ccc(C2(C)NC(=O)N(CC(=O)Nc3ccccc3C(=O)N3CCCCC3)C2=O)cc1` (stereo not drawn) the inhibition was -13.7% (inactive).
For `CC1CCN(c2ccc(S(=O)(=O)Nc3cc(C(=O)O)cc(C(=O)O)c3)cc2[N+](=O)[O-])CC1`, the inhibition was 51.3% (active).
In the case of `Cc1nnc(SCC(=O)Nc2ccc(S(=O)(=O)Nc3ccc(Cl)nn3)cc2)s1`, the inhibition is reported as 58.2% (active).
In the case of `O=C(CCC(=O)N/N=C/c1ccc(Br)o1)N/N=C/c1ccc(Br)o1`, the inhibition is reported as 40.3% (active).
In the case of `O=S(=O)(Nc1ccccc1Cl)c1cccc2nsnc12`, the inhibition is reported as 48.1% (active).
`CS(=O)(=O)C1=NN2C(=N)/C(=C\c3ccc(OCCOc4ccccc4)cc3)C(=O)N=C2S1` was tested, and the inhibition was 72% (active).
For `CCc1ccc(NC(=O)CS(=O)CC(=O)NCCCc2ccccc2)cc1` (stereo not drawn), the inhibition was 93.8% (active).
For `O=C(COC(=O)c1ccc(F)cc1F)Nc1ncccn1`, the inhibition was 52.5% (active).
For `O=C(c1ccc2c(c1)OCO2)N1CCNc2ccccc2C1`, the inhibition was -27.2% (inactive).
With `COC(=O)C[n+]1cccc2ccccc21` the inhibition was 21% (inactive).
`Cc1ccc(CCCOC(=O)C[N+]2(C)CCCC2)cc1` was tested, and the inhibition was 78.5% (active).
With `COc1ccc(Cl)cc1NC(=O)CCS(=O)(=O)c1ccc(Br)cc1` the inhibition was 62.9% (active).
In the case of `C[n+]1ccc(C(=O)NCc2ccccc2)cc1`, the inhibition is reported as 80.1% (active).
In the case of `O=[N+]([O-])c1cc(S(=O)(=O)Nc2cccc(Cl)c2)ccc1N=Nc1c(O)[nH]c2ccccc12`, the inhibition is reported as 8.78% (inactive).
In the case of `Cc1cc(/C=C2\SC(=O)N(C)C2=O)c(C)n1-c1cccc(C(=O)O)c1`, the inhibition is reported as 38.7% (active).
In the case of `CNS(=O)(=O)c1cccc(C(=O)OCC(=O)N2c3ccccc3NC(=O)C2(C)C)c1`, the inhibition is reported as 48.6% (active).
In the case of `Cc1c(Cl)cnc(NC(=O)COC(=O)c2ccc(S(=O)(=O)NCc3ccco3)cc2)c1Cl`, the inhibition is reported as 67% (active).
For `COC(=O)c1ccccc1NC(=O)C1(S(=O)(=O)c2ccc(Cl)cc2)CC1`, the inhibition was -25% (inactive).
In the case of `O=C(Cn1nnc(-c2ccc3c(c2)OCO3)n1)NCc1ccco1`, the inhibition is reported as 30.9% (active).
With `CC[n+]1c(C)n(-c2ccccc2)c2ccc(NC(C)=O)cc21` the inhibition was 85.8% (active).
In the case of `Cc1ccc(CN2CCN(c3ccccc3Cl)CC2)o1`, the inhibition is reported as -20% (inactive).
For `Cc1nn(-c2cc(Cl)ccc2N)c(=O)c2ccccc12`, the inhibition was 32.6% (active).
`CC(C)c1ccc(NC(=S)NNc2ccc(Cl)c(C(=O)O)c2)cc1` was tested, and the inhibition was 4.8% (inactive).
`CC1=NNC(=O)C1CCC(=O)N/N=C\c1cccc(Cl)c1` (stereo not drawn) was tested, and the inhibition was -18.8% (inactive).
With `O=C(CNC(=O)C(c1ccccc1)c1ccccc1)N/N=C\c1ccc2c(c1)OCO2` the inhibition was -8.05% (inactive).
With `COc1cc(Cl)cc(C2NC(=O)NC(C)=C2C(=O)NCc2ccccc2)c1O` (stereo not drawn) the inhibition was -19.7% (inactive) and -13.7% (inactive).
For `N#Cc1c(-c2cccs2)nc(SCC(=O)c2ccc(Br)cc2)[nH]c1=O`, the inhibition was 78.5% (active).
`O=C(Cn1cc(/C=N/NC(=O)c2cccc(C(F)(F)F)c2)c2ccccc21)Nc1ccc(F)cc1` was tested, and the inhibition was 39.4% (active).
With `C[C@H](CO)N1C[C@H](C)[C@@H](CN(C)C(=O)NC2CCCCC2)Oc2ccc(NC(=O)c3ccncc3)cc2C1=O` the inhibition was 6.94% (inactive).
With `NC(=O)NC(=O)CSc1nc2cc([N+](=O)[O-])ccc2n1-c1cccc(C(F)(F)F)c1` the inhibition was -1.8% (inactive).
With `CN(CC(=O)Nc1cccc(F)c1)C(=O)C1CC(=O)N(CCc2ccccc2)C1` (stereo not drawn) the inhibition was -11.8% (inactive).
In the case of `Cc1ccc(Cc2nnc(SCC(=O)Nc3ccc(C)cc3C)[nH]c2=O)cc1`, the inhibition is reported as 39.7% (active).
In the case of `COc1ccc2[nH]c3c(C)c4cc[n+](C)cc4c(C)c3c2c1`, the inhibition is reported as -2.43% (inactive).
For `COc1ccc(Cl)cc1C=CC=NNC(=O)c1ccncc1`, the inhibition was 38.5% (active).
For `CCCCSc1nnc(-c2ccc(C)cc2)o1`, the inhibition was -16.3% (inactive).
With `Cc1c(CCC(=O)O)c(=O)oc2cc(OCc3ccc(Br)cc3)ccc12` the inhibition was 38.7% (active).
For `CC1=NN(C(=O)CCc2ccccc2O)C(O)(C(F)(F)F)C1` (stereo not drawn), the inhibition was -13.9% (inactive).
`Cn1c(N)c(C(=O)COC(=O)c2ccc3ccccc3c2)c(=O)n(C)c1=O` was tested, and the inhibition was -18.1% (inactive).
`O=C(Nc1cc(S(=O)(=O)N2CCCCC2)ccc1Cl)C1COc2ccccc2O1` (stereo not drawn) was tested, and the inhibition was 65.1% (active).
`O=C1NN(c2ccccc2)C(=O)/C1=C/c1ccc(-c2cccc(C(=O)O)c2)o1` was tested, and the inhibition was 72.6% (active).
For `COc1ccc(N2CCN(C(=O)CSc3nc4cc(OC)c(OC)cc4cc3C#N)CC2)cc1`, the inhibition was 25.3% (inactive).
`O=C(NNC(=O)c1ccc2ccccc2c1)c1ccc(Cl)cc1` was tested, and the inhibition was 57.2% (active).
With `Cc1ccc(NC(=O)COC(=O)C2C3CC4OC(=O)C2C4C3)cc1Cl` (stereo not drawn) the inhibition was -2.24% (inactive).
In the case of `O=C(COC(=O)c1ccccc1O)NCc1ccco1`, the inhibition is reported as 59.3% (active).
`COc1ccc(NC(=O)N(C)C[C@H]2Oc3ccc(NC(=O)C4CC4)cc3C(=O)N([C@H](C)CO)C[C@@H]2C)cc1` was tested, and the inhibition was 2.35% (inactive).
In the case of `Cc1ccc(SCC(=O)NC(=O)NCc2ccco2)c(C)c1`, the inhibition is reported as 73.6% (active).
`COc1cccc(NC(C)=[N+](C)CCNS(=O)(=O)c2ccc(Cl)cc2)c1` was tested, and the inhibition was 92.4% (active).
`O=C(NN1C(=O)C2C3C=CC(O3)C2C1=O)c1ccccc1` (stereo not drawn) was tested, and the inhibition was -10.8% (inactive).
`COc1ccc(S(=O)(=O)c2c[nH]c(=S)[nH]c2=O)cc1Cl` was tested, and the inhibition was 40.6% (active).
For `Cc1ccc(C(=O)NNC(=O)c2cc3cc4ccccc4nc3s2)cc1`, the inhibition was 61% (active).
For `C[N+](C)(C)CCNC(=O)c1cc[n+](Cc2ccccc2)c(/C=N/O)c1`, the inhibition was 83.3% (active).
With `O=C(COC(=O)/C=C/c1ccc(Br)o1)Nc1cccc(S(=O)(=O)N2CCOCC2)c1` the inhibition was 16.4% (inactive).
For `O=C(COC(=O)c1cnc(Cl)c(Cl)c1)NCc1ccco1`, the inhibition was 44.4% (active).
In the case of `C=Cc1ccc(C(=O)N2CCCC(CCC(=O)N3CCN(c4ccccn4)CC3)C2)cc1` (stereo not drawn), the inhibition is reported as 67% (active).
For `Cc1ccc(S(=O)(=O)Nc2nc(C)cc(-n3nc(C)cc3C)n2)cc1`, the inhibition was -2.85% (inactive).
`O=C(N/N=C/c1ccco1)c1ccc(C(=O)N/N=C/c2ccco2)o1` was tested, and the inhibition was 56.8% (active).
With `O=c1[nH]n(-c2ccc([N+](=O)[O-])cc2)c(=O)c2ccccc12` the inhibition was 46.7% (active).
For `CCOc1ccc2nc(N(CCCN(C)C)C(=O)c3ccc(C(=O)c4ccccc4)cc3)sc2c1`, the inhibition was -4.94% (inactive).
`COc1cc(/C=C/C2=CC(C)(C)NC(=S)N2)cc(OC)c1OC` was tested, and the inhibition was -11.8% (inactive).
For `COCCCn1c(Cc2csc(Nc3cccc(Cl)c3)n2)nnc1SCC(=O)OC1CCCCC1`, the inhibition was 59.1% (active).
With `CC(=O)Nc1ccccc1Sc1ccc2c3c(cccc13)C(=O)N(c1ccc(C)cc1)C2=O` the inhibition was 0.82% (inactive).
In the case of `COc1cccc(CC(=O)OCC(=O)NCc2ccc3c(c2)OCO3)c1`, the inhibition is reported as -5.6% (inactive).
With `CCCCCN1CC(O)=C(c2nc(-c3ccc(Cl)cc3)cs2)C1=N` the inhibition was 71.5% (active).
With `C=C1c2cccc(OC)c2O[C@H](C(=O)OCC)[C@@H]1CCCCCC` the inhibition was 88% (active).
In the case of `ON=C1/C(=N\O)CC2(C/C1=N/O)OCCO2`, the inhibition is reported as 36.9% (active).
With `O=C(CN1CCN(S(=O)(=O)/C=C/c2ccccc2)CC1)NC(=O)NCc1ccco1` the inhibition was 10.9% (inactive).
For `Cc1ccc(CCNC(=O)c2ccc3nc4ccccc4c(=O)n3c2)cc1`, the inhibition was 41.5% (active).
With `CO/N=C(\C(=O)N[C@@H]1C(=O)N2C(C(=O)O)=C(COC(C)=O)CS[C@H]12)c1csc(N)n1` (stereo in doubt) the inhibition was 43.7% (active).
`O=C1CCC(CCC(=O)N2CCCC(C(=O)c3ccc(Cl)cc3)C2)=NN1` (stereo not drawn) was tested, and the inhibition was -8.97% (inactive).
With `CC(=O)Nc1ccc(N2C(=O)CCC2=O)cc1C` the inhibition was -5.6% (inactive).
In the case of `Cc1cc(C(=O)OCC(=O)NCc2ccco2)c(C)n1-c1ccccc1`, the inhibition is reported as 67.3% (active).
For `O=C(c1ccc(CS(=O)(=O)c2ccccc2)o1)N1CCN(c2ccccc2)CC1`, the inhibition was 59.1% (active).
`N#Cc1ccccc1CN1C(=O)S/C(=C/c2cccn2-c2cccc(C(=O)O)c2)C1=O` was tested, and the inhibition was 67% (active).
For `Cc1ccc(NC(=O)COc2ccc(/C=N\NC(=O)c3cccnc3)cc2)cc1C`, the inhibition was 81% (active).
In the case of `O=c1c2cc(-c3ccccc3)sc2nc2n1N=C(c1cccs1)CS2`, the inhibition is reported as 38.4% (active).
